Test [1] can be described thus: Displacement of racemic [3H]CP-101606 from rat forebrain membrane N-methyl-D-aspartate glutamate receptor 2B.
The target of test [2] is T1, Glutamate receptor ionotropic, NMDA 2B (Rattus norvegicus, UniProt Q00960). As to the kind of experiment: Ability to displace of racemic […] of [3H]CP-101606 binding to N-methyl-D-aspartate glutamate receptor 2B in rat forebrain membranes. The class given is cell membranes, Membrane.
Test [3] is filed under the species Rattus norvegicus. The experiment in a line: Compound was tested for neuroprotection against NMDA-Induced toxicity in cultured rat hippocampal neurons. The class given is functional.
Test [4] has as its system Rattus norvegicus. The experiment in a line: Compound was evaluated in vivo for blockade of haloperidol induced catalepsy in rat when administered subcutaneously. The class given is functional. Particulars: sc. The essentials:
(§1)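 Rats given haloperidol were scored for catalepsy as remaining perched on an elevated bar. Test drug was given peripherally beforehand. ED50 in mg/kg ± SEM.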

In test [5] the test system is Rattus norvegicus. The experiment in a line: Compound was evaluated in vivo for blockade of haloperidol induced catalepsy in rat when administered perorally. The note with it: po. The class given is functional. The method in brief:
as §1

Test [6] relates to Rattus norvegicus. As to the kind of experiment: Compound was evaluated in vivo for blockade of haloperidol induced catalepsy in rat when administered perorally. The note with it: po. The class given is functional. The essentials: as §1
In test [7] the test system is Mus musculus. The experiment in a line: Compound was evaluated in vivo for blockade of NMDA-stimulated fos induction in mouse when administered intravenously. Particulars: iv. The class given is functional.
Test [8] deals with T1, Glutamate receptor ionotropic, NMDA 2B. As to the kind of experiment: Compound was evaluated for its blocking effect against N-methyl-D-aspartate glutamate receptor 2B. Details: species or system xenopus oocytes.
Test [9] can be described thus: Compound was evaluated for blockade of CSD as rats protected/ rats tested after a iv dose of 0.2 mg/kg followed by an infusion of 0.2 mg/kg/h; 0/2. The class given is functional, organism-based.
In test [10] the test system is Rattus norvegicus. As to the kind of experiment: Compound was evaluated for blockade of CSD in rats; rat protected /tested(mg/kg iv bolus+mg/kgh iv infusion) = 0/2 (0.2+0.2). The class given is functional, organism-based.
For test [11], the system named is Rattus norvegicus. The experiment in a line: Compound was evaluated for blockade of CSD in rats; rat protected /tested(mg/kg iv bolus+mg/kgh iv infusion) = 2/3 (0.6+0.6). The class given is functional, organism-based.
The nature of test [12]: Compound was evaluated for blockade of CSD as rats protected/ rats tested after a iv dose of 0.6 mg/kg followed by an infusion of 0.6 mg/kgh; 2/3. The class given is functional, organism-based.
Test [13] can be described thus: Compound was evaluated for blockade of CSD as rats protected/ rats tested after a iv dose of 2 mg/kg followed by an infusion of 2 mg/kgh; 2/2. The class given is functional, organism-based.
For test [14], the system named is Mus musculus. As to the kind of experiment: Compound was evaluated in vivo for blockade of NMDA-stimulated fos induction in mouse. The class given is functional.
The species entered for test [15] is Rattus norvegicus. As to the kind of experiment: Compound was tested for neuroprotection against NMDA-Induced toxicity in cultured hippocampal neurons. The class given is functional. The method in brief: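 Neuron loss was induced by NMDA or glutamate in primary rat hippocampal neuron cultures, and inhibition of that loss was measured.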

The source made the active and inactive calls. No cut-off for these calls is given here.

T1 sequence (Q00960 whole entry): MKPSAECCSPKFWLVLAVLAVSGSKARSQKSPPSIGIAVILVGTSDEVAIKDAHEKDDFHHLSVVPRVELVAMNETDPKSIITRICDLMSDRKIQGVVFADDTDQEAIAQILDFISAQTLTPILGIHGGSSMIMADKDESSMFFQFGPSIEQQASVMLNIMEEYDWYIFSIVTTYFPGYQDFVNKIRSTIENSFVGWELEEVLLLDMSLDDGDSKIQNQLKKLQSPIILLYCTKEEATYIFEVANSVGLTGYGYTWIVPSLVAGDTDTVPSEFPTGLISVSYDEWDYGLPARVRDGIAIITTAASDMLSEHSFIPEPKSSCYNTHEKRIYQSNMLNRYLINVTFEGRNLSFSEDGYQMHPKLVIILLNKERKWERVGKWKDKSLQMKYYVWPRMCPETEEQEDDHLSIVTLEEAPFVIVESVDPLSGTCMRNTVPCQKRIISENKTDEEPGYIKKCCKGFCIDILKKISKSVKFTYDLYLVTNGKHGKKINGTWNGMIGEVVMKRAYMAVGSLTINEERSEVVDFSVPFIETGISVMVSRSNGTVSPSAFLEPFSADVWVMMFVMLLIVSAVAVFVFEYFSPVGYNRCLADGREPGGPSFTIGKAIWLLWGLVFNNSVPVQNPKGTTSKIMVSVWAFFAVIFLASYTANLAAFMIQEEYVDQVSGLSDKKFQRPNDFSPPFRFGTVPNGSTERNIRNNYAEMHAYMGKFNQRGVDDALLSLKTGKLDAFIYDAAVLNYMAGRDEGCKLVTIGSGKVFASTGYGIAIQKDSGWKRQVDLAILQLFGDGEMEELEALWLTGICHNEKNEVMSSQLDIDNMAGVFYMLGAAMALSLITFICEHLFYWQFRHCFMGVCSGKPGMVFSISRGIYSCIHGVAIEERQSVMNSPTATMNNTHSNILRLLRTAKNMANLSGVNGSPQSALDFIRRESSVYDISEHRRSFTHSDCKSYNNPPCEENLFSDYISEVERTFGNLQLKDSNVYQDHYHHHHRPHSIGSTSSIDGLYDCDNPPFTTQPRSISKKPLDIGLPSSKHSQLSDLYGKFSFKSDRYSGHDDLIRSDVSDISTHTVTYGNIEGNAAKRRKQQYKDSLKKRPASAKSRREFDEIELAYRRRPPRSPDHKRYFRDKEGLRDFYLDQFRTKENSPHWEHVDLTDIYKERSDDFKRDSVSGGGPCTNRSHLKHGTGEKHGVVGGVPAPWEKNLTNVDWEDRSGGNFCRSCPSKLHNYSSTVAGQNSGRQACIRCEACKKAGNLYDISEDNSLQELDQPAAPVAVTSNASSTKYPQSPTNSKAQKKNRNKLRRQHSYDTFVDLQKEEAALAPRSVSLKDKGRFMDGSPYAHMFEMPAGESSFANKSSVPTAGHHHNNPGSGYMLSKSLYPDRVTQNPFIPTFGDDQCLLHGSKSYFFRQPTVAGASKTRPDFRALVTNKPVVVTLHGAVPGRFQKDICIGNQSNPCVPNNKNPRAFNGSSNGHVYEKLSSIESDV

In test [1], `Oc1ccc2c(c1)OC[C@@H](N1CCC(O)(c3ccc(C(F)(F)F)cc3)CC1)[C@H]2O` came in with an IC50 of 20 nM.

For `Oc1ccc2c(c1)OC[C@@H](N1CCC(O)(c3ccc(F)cc3)CC1)C2`, the IC50 in [2] was found to be 300 nM.

For `Oc1ccc2c(c1)OC[C@@H](N1CCC(c3ccccc3)CC1)[C@H]2O`, inhibition in the test listed under Rattus norvegicus [3] (Rattus norvegicus) was half-maximal at 25 nM (IC50).

Consider `Oc1ccc2c(c1)OC1C[C@]1(N1CCC(O)(c3ccc(F)cc3)CC1)[C@H]2O` (stereo not given in full), for which the IC50 in the test listed under Rattus norvegicus [3] (Rattus norvegicus) is 1000 nM. Compared with the last compound, the IC50 is about 40-fold higher.

On to `Oc1ccc2c(c1)OC[C@@H](N1CCC(O)(c3ccccc3)CC1)[C@@H]2O`, for which inhibition in the test filed under Rattus norvegicus [3] (Rattus norvegicus) was half-maximal at 383 nM (IC50).

Take `Oc1ccc2c(c1)OC[C@H](N1CCC(O)(c3ccc(F)cc3)CC1)[C@@H]2O`: the IC50 in the test filed under Rattus norvegicus [3] (Rattus norvegicus) turned out to be 11 nM; in test [1], 35 nM. Further, the values for the ED50 with Rattus norvegicus [4] and in the test on Rattus norvegicus [5] were 1.1 mg/kg and 6.8 mg/kg, respectively.

With `Oc1ccc2c(c1)OC[C@@H](N1CCC(O)(CCc3ccccc3)CC1)[C@H]2O`, in the test filed under Rattus norvegicus [3] (Rattus norvegicus), the midpoint of inhibition, the IC50, lay at 20 nM.

Turning to `Oc1ccc2c(c1)OC[C@@H](N1CCC(Cc3ccccc3)CC1)[C@H]2O`, the results for the IC50 (in the test listed under Rattus norvegicus [3] (Rattus norvegicus); in test [1]) were 160 nM and 130 nM, respectively.

In turn, `CO[C@H]1c2ccc(O)cc2OC[C@H]1N1CCC(O)(c2ccc(F)cc2)CC1` came in with an IC50 in [1] of over 300 nM.

For `Oc1ccc2c(c1)OC[C@@H](N1CCC(O)(Cc3ccccc3)CC1)[C@H]2O`, in the test listed under Rattus norvegicus [3] (Rattus norvegicus), half-maximal inhibition (IC50) was put at 533 nM. That is a sub-micromolar value.

`Oc1cc2c(cc1F)[C@H](O)[C@H](N1CCC(O)(c3ccc(F)cc3)CC1)CO2`: the IC50 in the test listed under Rattus norvegicus [3] (Rattus norvegicus) worked out at 23 nM; in test [1], 17 nM.

`COc1ccc2c(c1)OC[C@@H](N1CCC(O)(c3ccc(F)cc3)CC1)[C@H]2O` gave an IC50 in test [1] of over 300 nM.

In the case of `Oc1ccc2c(c1)OC[C@H](N1CCC(O)(c3ccccc3)CC1)[C@@H]2O`, the 50% inhibitory concentration (IC50) was found to be 108 nM in the test filed under Rattus norvegicus [3] (Rattus norvegicus) and 107 nM in [1].

Turning to `Oc1ccc2c(c1)OC[C@@H](N1CCC(O)(c3ccccc3)CC1)[C@H]2O` (stereo in doubt; 3a), the IC50 was found to be 129 nM in the test filed under Rattus norvegicus [3] and 54 nM in test [1].

Consider `Oc1ccc2c(c1)OC[C@@H](N1CCC(O)(c3ccccc3)CC1)[C@H]2O` (stereo in doubt; 5a), for which the IC50 in the test filed under Rattus norvegicus [3] turned out to be 9 nM; in test [1] it was 31 nM.

For `Oc1ccc2c(c1)OC[C@@H](N1CCC(O)(c3ccc(F)cc3)CC1)[C@H]2O` (stereo in doubt; 10a), the IC50 was 5 nM in the test filed under Rattus norvegicus [3] (Rattus norvegicus) and 28 nM in test [1].

`Oc1ccc2c(c1)OC[C@@H](N1CCC(O)(c3ccc(F)cc3)CC1)[C@H]2O` (stereo in doubt; 12a) [listing 1 of 2 here]: the concentration for half-maximal inhibition (IC50) in the test filed under Rattus norvegicus [3] came out at 4 nM; in test [1] it was 18 nM; in [8], 206 nM. Moreover, the results for the median effective dose (ED50) with Rattus norvegicus [4], in the test with Rattus norvegicus [6] and with Mus musculus [7] were 0.3 mg/kg, 1.2 mg/kg and 4 mg/kg, respectively.

On to `Oc1ccc2c(c1)OC[C@@H](N1CCC(O)(c3ccc(F)cc3)CC1)[C@H]2O` (stereo in doubt; 12a) [listing 2 of 2 here], for which the Ratio result in [9] is “inactive”. Also, the Blockade effect result in the test on Rattus norvegicus [10] is “inactive”. Further, in the test on Rattus norvegicus [11], the Blockade effect result was “Partially active”. Further, in [12], the Ratio result is “Partially active”. Further, the Ratio result in test [13] is “Active”.

On to `C[C@@H]([C@@H](O)c1ccc(O)cc1)N1CCC(O)(c2ccccc2)CC1` [TRAXOPRODIL], for which the 50% effective dose (ED50) with Mus musculus [14] came to 1 mg/kg; in the test on Rattus norvegicus [4], 0.4 mg/kg. Besides, the IC50 in the test filed under Rattus norvegicus [15] is 11 nM; in [1], 27 nM.

The term IC50 denotes the concentration at which inhibition is half-maximal. As a reminder, the ED50 is the dose that gives a 50% effect, or the effect in half of the subjects.
